An excerpt weighted towards active compounds, which were near 12% of everything screened.
Autophagy HCS: autophagy modulators in MEF cells, primary screen, imaging, high-content, MEF GFP-LC3; AID 463193, 2010; 0.98% of 190,000 active; MEF GFP-LC3 puncta imaging; test concentration mostly 10 µM; calls only at 10 µM (by protocol);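 active = percentage of spot-positive cells more than 3 SD above its plate mean, without a fluorescence outlier flag or 80% toxicity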
MT stabilizer: microtubule stabilizers in HeLa cells, primary screen, imaging, high-content imaging; AID 2205, 2009; % tubulin-high responders, % at 10 µM; HeLa tubulin immunostaining HCS, 24 h; share of cells brighter than vehicle mean+2SD; 0.83% of 200,000 active;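 active = plate Z-score above 3 for both tubulin-high and condensed-nucleus cell shares, with cell loss under 80%, at 10 µM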;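 note: anti alpha tubulin signal scored within the nucleus-defined area of each cell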
bCat nuc transl: modulators of beta-catenin nuclear translocation, primary screen, imaging, HeLa cells, immunofluorescence, high-content; nuclear translocation activity, % at 5 µM; 0.3% of 190,000 active;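 active = nuclear translocation activity above 50% at 5 µM, with a well cell count of 50 or more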;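 note: per-cell ratio of nuclear to cytoplasmic median beta-catenin stain intensity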
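Technique: fluorescence imaging of beta-catenin antibody stain plus DAPI / Material: human HeLa cell line / Incubation: compound treatment 24 h, 37°C, 5% CO2 / Read-out basis: % activation of per-cell nuclear versus cytoplasmic median beta-catenin signal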
L major viab: Leishmania major promastigote growth inhibition, primary screen; inhibition, % at 10 µM; 9% of 200,000 active; Leishmania major promastigotes, resazurin fluorescence viability; AID 1063, 2008; in the data active = inhibition above about 50%;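 note: promastigotes grown with compound for 44 hours at 28 °C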
Dynein cargo inh: inhibitors of GR-EGFP nuclear translocation, primary screen, dynein cargo transport inhibitor project, imaging, high-content, 3617.4 mouse cells | test concentration mostly 20 µM; stimulated with dexamethasone, 1 µM; hits give low values | z-score, hits read low | 0.47% of 220,000 active | AID 1381, 2008;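 active = plate z-score of nuclear minus cytoplasmic receptor signal below a set negative limit, without overly bright fluorescence or cell loss, cut at about -3.5 in these data, passing the limit was not always enough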;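 note: z-score of nuclear minus cytoplasmic ring GR-EGFP intensity difference per well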
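Buffer or medium: tetracycline-free induction medium containing charcoal-stripped FBS / Reagent: dexamethasone agonist, 1.0 µM final, for 30 min / Technique: automated 10x imaging of fixed Hoechst-stained cells / Times: induction 48 h, compound 1 h, agonist 30 min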
CHOP inhibitor: inhibitors of CHOP promoter induction, primary screen, cell-based, unfolded protein response, luciferase reporter; CHO-K1 CHOP-promoter luciferase, tunicamycin-induced, 15-18 h; inhibition, % at 10 µM; 3.8% of 220,000 active; AID 2732, 2010;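 active = compounds that reduced the stress-induced luciferase reporter signal by more than about 70% of percent inhibition, limit read from the data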
Numbers stand for hits; i = inactive; nt = no result shown.

SMILES	Autophagy HCS	MT stabilizer	bCat nuc transl	L major viab	Dynein cargo inh	CHOP inhibitor
COc1ccc(C(=O)c2ccc(Br)cc2)cc1	i	i	i	i	i	76
Cc1ccc(Cl)cc1NC1=NC(=S)N(C(C)C)C12CCCCC2	i	i	i	i	i	i
O=C(Nc1ccc(N2CCN(C(=O)c3ccco3)CC2)c(Cl)c1)c1c(F)c(F)c(F)c(F)c1F	i	i	i	i	i	i
Cc1ccc2c(c1)Oc1ccc(NC(=O)CCCl)cc1C(=O)N2	i	i	i	i	i	i
O=C(c1ccc(COc2ccccc2Br)cc1)N1CCCCC1	i	i	i	70	i	i
CC1(C)CC(N2CCN(c3ccccc3)CC2)=CC(=[N+]2CCCC2)C1	i	i	i	99	i	i
COc1ccc(OC)c(Nc2cc(C)nc3nc(C)nn23)c1	i	16	i	i	i	i
CC1(C)CC(N2CCCC2)=CC(=[N+]2CCCCCC2)C1	i	i	i	100	i	i
COc1cc(C(=O)Nc2cc(Cl)ccc2C)c(-n2cnnn2)cc1OC	i	i	i	i	i	i
O=C(Nc1cccnc1)c1cc(-c2ccccc2)on1	i	i	i	i	i	i
Cc1ccc(NC(=S)N(CCCN2CCOCC2)Cc2cccnc2)cc1C	i	i	i	64	i	i
CC(Sc1ncnc2ccccc12)C(=O)Nc1ccc2c(c1)OCCO2 (centres undefined)	i	i	i	i	i	i
O=C(CCCn1cnc([N+](=O)[O-])n1)Nc1ccc(Cl)cc1Cl	i	i	i	i	i	i
CC(C)NCC#CCOc1ccc(Cl)cc1	i	i	i	i	i	i
O=[N+]([O-])c1ccc(/C=N/Nc2nc(N3CCCC3)nc(N3CCCC3)n2)o1	i	i	i	99	i	i
OCC1(CCc2ccccc2)CCN(Cc2c(F)ccc(F)c2F)CC1	i	i	i	i	i	i
CCN(CC)CCNC(=O)C12CC3CC(C)(CC(C)(C3)C1)C2	i	i	nt	93.9	i	i
CCCCCOP(=O)(OCCCCC)C1(NS(=O)(=O)c2ccccc2)C=CC(=O)c2ccccc21 (centres undefined)	i	i	i	100	i	i
O=C(C1CCCN(Cc2ccccc2)C1)N1CCc2ccccc2C1 (centres undefined)	i	i	nt	96	i	i
O=C(c1sc2cccc(F)c2c1Cl)N1CCN(c2ncccn2)CC1	i	i	i	77	i	i
Cc1nc2ccc(NC(=O)Cc3cccc(F)c3)cc2s1	i	i	i	62	i	i
COc1cccc(C(=O)NCC(=O)n2nc(C)cc2C)c1	i	i	i	i	i	i
Cn1cc(CN2CCN(c3ccc(Cl)cn3)CC2)c(-c2ccccc2F)n1	i	i	i	i	i	i
COc1cc(/C=N/n2cnnc2)ccc1OCCSc1ccc(C)cc1	i	i	i	54.6	i	i
COc1ccc(NC2=C(NCCO)C(=O)c3ccccc3C2=O)cc1	i	21	i	i	i	i
SMILES	Autophagy HCS	MT stabilizer	bCat nuc transl	L major viab	Dynein cargo inh	CHOP inhibitor
Cc1occc(=O)c1OC(=O)Nc1ccc(Cl)c(Cl)c1	i	i	i	i	i	96
O=C(/C=C/c1ccccc1)Nc1ccc(Br)cn1	i	i	i	i	i	i
COc1cccc(C(=O)C2CCCN(Cc3cccn3-c3ccccn3)C2)c1 (centres undefined)	i	i	i	i	i	i
Cc1nc(N2CCN(C)CC2)c2sc(=S)n(C)c2n1	i	i	nt	i	i	74.1
COc1ccc(NC(=S)N(Cc2ccccn2)Cc2ccccc2Cl)cc1	i	i	i	i	i	i
CCc1nnc(NC(=O)C2CCCN2C(=O)Nc2ccccc2)s1 (centres undefined)	i	i	i	i	i	i
C=CCCC(=O)Nc1nc(C)c(-c2csc(Nc3cc(Cl)ccc3OC)n2)s1	i	54	i	i	i	i
Cc1ccc(NC(=O)C(NC2CCCc3ccccc32)c2ccccc2)cc1Cl (centres undefined)	i	i	i	58.3	i	i
COCc1ccc(CN2CCc3c([nH]c4ccccc34)C2C(C)(C)C)o1 (centres undefined)	i	i	i	50.4	i	i
Cc1cccc(NC(=O)CCNC(=O)c2ccco2)c1	i	i	i	i	i	i
COc1ccc(CNc2ccc(S(N)(=O)=O)cc2)cc1	i	i	i	i	i	i
CCCC(C)NC(=O)COc1ccc(S(=O)(=O)N2CCCC2)cc1 (centres undefined)	i	i	i	i	i	i
CN(Cc1cc(=O)n2ccsc2n1)c1ccccc1	i	i	i	i	i	i
c1ccc(Nc2c3c(nc4ncnn24)CCC3)cc1	i	i	i	i	i	i
Cc1cccc(-c2noc(CN(C(=O)c3ccc(Br)o3)C(C)C)n2)c1	i	i	nt	i	i	88
Cc1ccc(N2C(=O)Nc3ccccc3C2(O)C(=O)N2CCN(c3ccccn3)CC2)cc1C (centres undefined)	i	i	i	i	i	i
OCC1(Cc2ccccc2)CCN(C2CCN(c3ccc(F)c(F)c3)CC2)CC1	i	i	i	98	i	i
O=C(NCCCN1CCOCC1)c1ccc(CNS(=O)(=O)c2ccc(Br)cc2)cc1	i	i	i	i	i	i
COc1cccc(/C(=N/O)C2CC2c2ccc(Cl)cc2)c1 (centres undefined)	i	i	i	i	i	i
CSc1ccc(C(=S)N2CCN(C(c3ccccc3)c3ccccc3)CC2)cc1	i	i	nt	i	i	i
O=C(/C=C(\c1ccc(Cl)cc1)n1cncn1)c1ccc(Cl)cc1	i	i	nt	74	i	i
CCc1nc2ccc(C(=O)O)cc2nc1CC	i	i	i	50	i	i
O=C1NN(c2ccc(F)cc2)C(=O)/C1=C\c1cnn(-c2ccccc2)c1	i	i	i	i	i	70
CCC(=O)Nc1nc2ccccc2n1Cc1ccccc1Cl	nt	nt	i	nt	i	i
COc1ccc(/C=C2\SC(=S)N(CC(=O)OCC(=O)Nc3cc(Cl)cc(Cl)c3)C2=O)cc1	nt	nt	i	nt	i	i
Cc1cccc(OCCCC(=O)Nc2ccc(N(C)C)cc2)c1	i	i	nt	96.5	i	i
CC(C)(C)c1ccc(C(=O)NNc2cc(Cl)cc(Cl)c2)cc1	nt	nt	i	nt	i	i

Screening data from PubChem BioAssay.
